Here are results for 76 sequences from the array DNA melting data of Ke et al. (doi:10.1101/2024.01.08.574731).

Data set [1] is described as follows: melting temperature; fluorescence melt of hairpins on a sequencing array, two-state fit, raised by 9.35 °C to match UV melts. To be noted: sodium 0.088 M. The gist of the method:
(§1)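 Library hairpins on a sequenced MiSeq flow cell carried annealed Cy3 and quencher oligos, and their Cy3 fluorescence was imaged in 50 mM Na-HEPES pH 8.0 with 25 mM NaCl, in 2.5 °C steps up to 60 °C. Signals were normalised to Cy3 before quenching and to control constructs. Melting temperature and folding enthalpy were obtained from bootstrapped two-state fits, combined by inverse-variance weighting across four replicates, and the fitted temperatures were then raised by 9.35 °C to match UV melts.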

A short description of data set [2]: folding enthalpy; higher = less favourable; fluorescence melt of hairpins on a sequencing array, two-state fit. The following applies: sodium 0.088 M. The gist of the method:
as §1

For the sequence GCGTATCCGAAAGGACGC (((..(((....)))))), in data set [1], the Tm was determined as 50.2 °C. Moreover, in data set [2], the folding enthalpy is -27.1 kcal/mol.
Regarding GCGTATCGAAAGATGCGC (((.(((....))).))), the Tm in data set [1] worked out at 66.3 °C. Also, the folding enthalpy in data set [2] was -43.8 kcal/mol.
GCGTATGGAAACATACAC (.(((((....))))).): the Tm in data set [1] came to 36.7 °C. Moreover, the folding enthalpy in data set [2] is -15.8 kcal/mol.
Taken in the same sequence, the figures for GCGTATGTACGC ((((....)))) were 54.8 °C and -22.4 kcal/mol.
Taken in the same sequence, the figures for GCGTATTAACGC ((((....)))) were 53.8 °C and -22.1 kcal/mol.
For GCGTATTCGAAAGAACGC (((..(((....)))))), the Tm in data set [1] was 42.2 °C. Also, the folding enthalpy in data set [2] was -24.4 kcal/mol.
Regarding GCGTCACGACGC ((((....)))), in data set [1], the Tm is 58.6 °C. Also, the folding enthalpy in data set [2] was -31.7 kcal/mol.
Taken in the same sequence, the figures for GCGTCAGCGAAAGCTCGC (((..(((....)))))) were 47.2 °C and -10.1 kcal/mol.
With GCGTCAGGAAACTGGTGC ((..(((....)))..)), the Tm in data set [1] came to 41.6 °C. In data set [2], the folding enthalpy is -27.1 kcal/mol.
GCGTCCCCGAAAGGGCGC (((..(((....)))))): the Tm in data set [1] stood at 65.2 °C. Besides, the folding enthalpy in data set [2] was -24.3 kcal/mol.
Taken in the same sequence, the figures for GCGTCCGAAAGGAGGCGC ((((((....)))..))) were 67.5 °C and -36.3 kcal/mol.
Taken in the same sequence, the figures for GCGTCCGAAAGGATACGC ((((((....)))..))) were 55.5 °C and -29.2 kcal/mol.
Taken in the same sequence, the figures for GCGTCCGAAAGGATCGC ((((((....))).))) were 59.5 °C and -37.8 kcal/mol.
On to GCGTCCGACGC ((((...)))), for which the Tm in data set [1] is 53.9 °C. Further, in data set [2], the folding enthalpy was -27.1 kcal/mol.
Taken in the same sequence, the figures for GCGTCCGGAAACGAACGC ((((.((....)).)))) were 54.7 °C and -42.8 kcal/mol.
Taken in the same sequence, the figures for GCGTCCGGAAACGGGTGC ((..(((....)))..)) were 51.2 °C and -30.8 kcal/mol.
Taken in the same sequence, the figures for GCGTCCTAACGC ((((....)))) were 54.8 °C and -26.4 kcal/mol.
GCGTCCTACGC ((((...)))): in data set [1], the Tm came to 62.5 °C. The folding enthalpy in data set [2] was -20.2 kcal/mol.
As for GCGTCGAAACGC ((((....)))), the Tm in data set [1] stood at 51.3 °C. In data set [2], the folding enthalpy is -18.4 kcal/mol.
Taken in the same sequence, the figures for GCGTCGCGAAAGCAAAGC ((.(.((....)).).)) were 62.6 °C and -21.3 kcal/mol.
Taken in the same sequence, the figures for GCGTCGCGAAAGCAATGC ((.(.((....)).).)) were 43.9 °C and -21.6 kcal/mol.
Taken in the same sequence, the figures for GCGTCGCGAAAGCGTTGC ((..(((....)))..)) were 48.6 °C and -17.9 kcal/mol.
GCGTCGCGAAAGCTACGC ((((.((....)).)))): the Tm in data set [1] was found to be 66.9 °C. Further, in data set [2], the folding enthalpy was -29.4 kcal/mol.
Taken in the same sequence, the figures for GCGTCGGCGAAAGCCCGC (((..(((....)))))) were 58.7 °C and -17 kcal/mol.
Taken in the same sequence, the figures for GCGTCTAACGC ((((...)))) were 53.3 °C and -20.6 kcal/mol.
On to GCGTCTCACGC ((((...)))), for which the Tm in data set [1] came to 56.4 °C. Further, in data set [2], the folding enthalpy was -23.4 kcal/mol.
For GCGTCTCCGAAAGGACGC (((..(((....)))))), the Tm in data set [1] amounted to 56.8 °C. The folding enthalpy in data set [2] is -33.1 kcal/mol.
Taken in the same sequence, the figures for GCGTCTCGAAAGAGCCGC (((.(((....))).))) were 56.5 °C and -42.6 kcal/mol.
Taken in the same sequence, the figures for GCGTCTCGAAAGAGCGC (((.(((....)))))) were 66.8 °C and -31 kcal/mol.
Taken in the same sequence, the figures for GCGTCTGGAAACAAACGC ((((.((....)).)))) were 44.5 °C and -32.2 kcal/mol.
GCGTCTGGAAACAGATGC ((.((((....)))).)): the Tm in data set [1] stood at 54.6 °C. Besides, the folding enthalpy in data set [2] is -55.5 kcal/mol.
On to GCGTCTGTACGC ((((....)))), for which, in data set [1], the Tm came out at 53.3 °C. Besides, in data set [2], the folding enthalpy is -26.2 kcal/mol.
Taken in the same sequence, the figures for GCGTGAACGAAAGTTCGC (((..(((....)))))) were 48.6 °C and -15.3 kcal/mol.
As to GCGTGACGAAAGTCTCGC (((.(((....))).))), the Tm in data set [1] amounted to 67.7 °C. Moreover, the folding enthalpy in data set [2] is -39.4 kcal/mol.
As for GCGTGAGGAAACTCACAC (.(((((....))))).), the Tm in data set [1] is 42.3 °C. Further, in data set [2], the folding enthalpy is -13.8 kcal/mol.
Turning to GCGTGAGGAAACTCGCGC (((.(((....))).))), the Tm in data set [1] came out at 64.8 °C. Moreover, the folding enthalpy in data set [2] is -43 kcal/mol.
Taken in the same sequence, the figures for GCGTGAGGAAACTTACGC ((((.((....)).)))) were 52 °C and -33.8 kcal/mol.
With GCGTGATCGAAAGATCGC (((..(((....)))))), in data set [1], the Tm worked out at 47.5 °C. Moreover, in data set [2], the folding enthalpy is -15.6 kcal/mol.
Taken in the same sequence, the figures for GCGTGCCCACGC ((((....)))) were 60.2 °C and -26.6 kcal/mol.
Taken in the same sequence, the figures for GCGTGCGAAAGCAGACGC ((((((....)))..))) were 62.7 °C and -28.1 kcal/mol.
GCGTGCGAACGC ((((....)))): the Tm in data set [1] was 69 °C. Besides, in data set [2], the folding enthalpy was -18.2 kcal/mol.
Taken in the same sequence, the figures for GCGTGCGCGAAAGCGCGC (((..(((....)))))) were 65.1 °C and -6.87 kcal/mol.
Taken in the same sequence, the figures for GCGTGCGGAAACGCATGC ((.((((....)))).)) were 67.4 °C and -31 kcal/mol.
Taken in the same sequence, the figures for GCGTGCTCGAAAGAGCGC (((..(((....)))))) were 51.5 °C and -10.2 kcal/mol.
On to GCGTGGATACGC ((((....)))), for which, in data set [1], the Tm is 66.6 °C. For the same sequence, in data set [2], the folding enthalpy is -28.2 kcal/mol.
GCGTGGCGAAAGCAAGGC ((.(.((....)).).)): in data set [1], the Tm was 46.6 °C. In addition, the folding enthalpy in data set [2] is -18.8 kcal/mol.
With GCGTGGCGAAAGCCTGGC ((..(((....)))..)), the Tm in data set [1] turned out to be 52.4 °C. Also, the folding enthalpy in data set [2] is -17.4 kcal/mol.
Take GCGTGGCGAAAGCCTTGC ((..(((....)))..)): the Tm in data set [1] stood at 48 °C. Also, in data set [2], the folding enthalpy was -16.4 kcal/mol.
For the sequence GCGTGGCGAAAGCTCCGC (((..((....))..))), the Tm in data set [1] was 54.8 °C. Moreover, in data set [2], the folding enthalpy was -22.1 kcal/mol.
GCGTGGCGAAAGCTGCGC (((..((....))..))): the Tm in data set [1] was 67.9 °C. The folding enthalpy in data set [2] was -40.4 kcal/mol.
As for GCGTGGCGAAAGCTTCGC (((..((....))..))), the Tm in data set [1] is 59.5 °C. For the same sequence, the folding enthalpy in data set [2] is -23.6 kcal/mol.
Taken in the same sequence, the figures for GCGTGGTCGAAAGACCGC (((..(((....)))))) were 53.2 °C and -10.9 kcal/mol.
Taken in the same sequence, the figures for GCGTGTCGAAAGACCGC (((.(((....)))))) were 67 °C and -33 kcal/mol.
Taken in the same sequence, the figures for GCGTGTGCGAAAGCACGC (((..(((....)))))) were 57.5 °C and -9.9 kcal/mol.
As to GCGTGTTACGC ((((...)))), the Tm in data set [1] worked out at 61.6 °C. Besides, the folding enthalpy in data set [2] is -24 kcal/mol.
Taken in the same sequence, the figures for GCGTGTTGACGC ((((....)))) were 55 °C and -23.9 kcal/mol.
As for GCGTTAACGAAAGTTCGC (((..(((....)))))), the Tm in data set [1] was 46.8 °C. Also, in data set [2], the folding enthalpy was -29.4 kcal/mol.
Taken in the same sequence, the figures for GCGTTACAACGC ((((....)))) were 58.6 °C and -26.4 kcal/mol.
As to GCGTTACCACGC ((((....)))), in data set [1], the Tm worked out at 52.8 °C. In data set [2], the folding enthalpy was -24.2 kcal/mol.
Take GCGTTACGACGC ((((....)))): in data set [1], the Tm is 56.8 °C. Moreover, in data set [2], the folding enthalpy was -25.9 kcal/mol.
Taken in the same sequence, the figures for GCGTTAGACGC ((((...)))) were 51.3 °C and -18.1 kcal/mol.
For the sequence GCGTTAGCACGC ((((....)))), in data set [1], the Tm turned out to be 61.7 °C. In addition, the folding enthalpy in data set [2] is -8.5 kcal/mol.
Regarding GCGTTAGGAAACTAGTGC ((..(((....)))..)), the Tm in data set [1] turned out to be 25.7 °C. The folding enthalpy in data set [2] is -11.4 kcal/mol.
Taken in the same sequence, the figures for GCGTTAGTACGC ((((....)))) were 51.1 °C and -19.8 kcal/mol.
Taken in the same sequence, the figures for GCGTTATCGAAAGATCGC (((..(((....)))))) were 44.3 °C and -26.1 kcal/mol.
Taken in the same sequence, the figures for GCGTTCAGACGC ((((....)))) were 53.6 °C and -23.8 kcal/mol.
GCGTTCCGAAAGGACCGC (((.(((....))).))): the Tm in data set [1] came to 58.4 °C. Also, in data set [2], the folding enthalpy is -46.4 kcal/mol.
With GCGTTCCGAAAGGACGC (((.(((....)))))), in data set [1], the Tm came out at 63.3 °C. For the same sequence, the folding enthalpy in data set [2] was -41.9 kcal/mol.
Taken in the same sequence, the figures for GCGTTCCGACGC ((((....)))) were 58 °C and -27.8 kcal/mol.
Turning to GCGTTCGAAAGAACCCGC ((((((....)))..))), in data set [1], the Tm was 40.8 °C. Besides, in data set [2], the folding enthalpy was -14.2 kcal/mol.
Consider GCGTTCGAAAGAAGTCGC ((((((....)))..))), for which, in data set [1], the Tm came out at 37.7 °C. In addition, the folding enthalpy in data set [2] is -26.4 kcal/mol.
Taken in the same sequence, the figures for GCGTTCGAAAGAATACGC ((((((....)))..))) were 47.5 °C and -27.3 kcal/mol.
Consider GCGTTCGAAAGAATTCGC ((((((....)))..))), for which the Tm in data set [1] stood at 36.2 °C. Also, the folding enthalpy in data set [2] was -26.6 kcal/mol.
For GCGTTCGAACGC ((((....)))), the Tm in data set [1] stood at 56.9 °C. The folding enthalpy in data set [2] is -36 kcal/mol.
For the sequence GCGTTGAAACGC ((((....)))), the Tm in data set [1] was 53.5 °C. Besides, the folding enthalpy in data set [2] was -20.8 kcal/mol.
Taken in the same sequence, the figures for GCGTTGACACGC ((((....)))) were 50.1 °C and -21.2 kcal/mol.
